Test results as given in ChEMBL document CHEMBL1828519, “Tricyclic thiazolopyrazole derivatives as metabotropic glutamate receptor 4 positive allosteric modulators” (J Med Chem, 2011).
Values after ≈ are worked out from the molar mass of the structure shown.

How the values were obtained:
[1] = target: T1, Metabotropic glutamate receptor 4 (Homo sapiens, UniProt Q14833); assay: Positive allosteric modulation of human mGlu4 receptor expressed in BHK cells assessed as potentiation of glutamate-induced calcium mobilization after 1 hr by FLIPR assay; format: functional, cell-based
T1 sequence (Q14833 whole entry): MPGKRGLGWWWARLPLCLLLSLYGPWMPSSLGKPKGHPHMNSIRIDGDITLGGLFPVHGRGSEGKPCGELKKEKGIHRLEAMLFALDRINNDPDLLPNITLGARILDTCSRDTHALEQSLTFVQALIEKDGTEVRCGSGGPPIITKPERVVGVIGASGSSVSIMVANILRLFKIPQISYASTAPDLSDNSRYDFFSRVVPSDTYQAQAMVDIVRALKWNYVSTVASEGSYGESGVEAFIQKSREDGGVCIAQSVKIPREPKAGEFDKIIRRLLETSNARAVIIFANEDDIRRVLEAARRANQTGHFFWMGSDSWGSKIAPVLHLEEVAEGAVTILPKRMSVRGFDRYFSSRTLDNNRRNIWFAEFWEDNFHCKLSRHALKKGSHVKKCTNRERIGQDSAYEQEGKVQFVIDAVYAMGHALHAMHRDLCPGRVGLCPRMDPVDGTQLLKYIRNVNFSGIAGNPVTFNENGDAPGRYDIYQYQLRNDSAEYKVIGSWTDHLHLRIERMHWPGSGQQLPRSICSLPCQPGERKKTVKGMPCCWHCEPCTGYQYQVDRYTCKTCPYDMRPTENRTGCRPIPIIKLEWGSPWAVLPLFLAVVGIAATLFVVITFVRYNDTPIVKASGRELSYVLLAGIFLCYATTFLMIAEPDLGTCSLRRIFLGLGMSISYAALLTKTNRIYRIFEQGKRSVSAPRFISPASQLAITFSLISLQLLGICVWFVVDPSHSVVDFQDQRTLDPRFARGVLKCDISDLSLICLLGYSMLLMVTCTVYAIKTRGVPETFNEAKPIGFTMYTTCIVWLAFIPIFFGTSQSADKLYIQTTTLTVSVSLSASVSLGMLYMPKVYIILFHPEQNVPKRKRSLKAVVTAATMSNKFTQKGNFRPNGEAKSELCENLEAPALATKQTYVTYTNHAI
Summary of the method: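 Stable BHK line co-expressing human mGlu4 and murine Gα15, plated on poly-D-lysine 24 h ahead. Cells loaded 1 h at 37 °C, 5% CO2 with Calcium 3 dye in HBSS/20 mM HEPES pH 7.4, 0.1% BSA, 2.5 mM probenecid. Test agent added with an EC20 glutamate challenge. Peak fluorescence change read by FLIPR and fitted to the Hill equation. At least two independent runs in duplicate, means reported.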

[2] = target: T1, Metabotropic glutamate receptor 4; assay: Positive allosteric modulation of human mGlu4 receptor expressed in BHK cells assessed as potentiation of glutamate-induced response after 1 hr by FLIPR assay relative to glutamate; format: cell-based
Summary of the method: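 BHK cells stably co-expressing human mGlu4 and murine G-protein […], grown in DMEM at 37 °C, 5% CO₂. Cells seeded 24 h before assay, then loaded with Calcium 3 no-wash dye in HBSS/HEPES pH 7.4 with 0.1% BSA and 2.5 mM probenecid for 1 h at 37 °C. FLIPR calcium read after stimulation with EC₂₀ glutamate plus compound. Emax is percent of maximal glutamate response. Mean of ≥2 independent duplicate experiments.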

[3] = Apparent permeability of the compound by PAMPA assay; format: ADME
Summary of the method: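 Passive permeability measured in a PAMPA assay.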

[4] = Kinetic solubility of the compound at pH 7.4 at room temperature; format: physicochemical; conditions: buffer, read-out: Kinetic_solubility
Summary of the method: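 Kinetic solubility measured from DMSO stock solutions at room temperature. Assay run at the pH named in each line.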

[5] = Intrinsic clearance in human microsomes; format: ADME, Microsome
Summary of the method: (§1)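 Intrinsic clearance measured in rat and human liver microsomes. Hepatic blood flow references given as 20 mL/min for rat and 1.5 L/min for human.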

[6] = Plasma protein binding in human; format: ADME, cell-free; conditions: read-out: PPB (converted)
[7] = Plasma protein binding in rat; format: ADME, cell-free; conditions: read-out: PPB (converted)
[8] = Intrinsic clearance in rat microsomes; format: ADME, Microsome; summary of the method: as §1

Row | Compound | EC50 [1] | Emax [2] | Papp [3] | solubility kinetic [4] | further results
1 | OCc1cccc(Nc2nc3c(s2)CCCc2n[nH]cc2-3)n1 | 2700 nM | 76% | 38.8 ×10⁻⁶ cm/s | 30 µM (≈ 9.4 µg/mL) | 
2 | c1csc(Nc2nc3c(s2)CCCc2n[nH]cc2-3)n1 | > 10000 nM | 35% |  |  | 
3 | Cc1sc(Nc2ccccn2)nc1-c1cn[nH]c1 | 13 nM | 100% |  |  | 
4 | Cc1cccnc1Nc1nc2c(s1)CCCc1[nH]ncc1-2 | 3400 nM |  | 8 ×10⁻⁶ cm/s | 0.2 µM (≈ 0.0595 µg/mL) | 
5 | Cc1cc(C)nc(Nc2nc3c(s2)CCCc2[nH]ncc2-3)c1 | > 10000 nM |  | 1.2 ×10⁻⁶ cm/s | 0.4 µM (≈ 0.125 µg/mL) | 
6 | N#Cc1cccc(Nc2nc3c(s2)CCCc2n[nH]cc2-3)n1 |  | 50% |  |  | 
7 | Cc1ccc(Nc2nc3c(s2)CCCc2n[nH]cc2-3)nn1 | > 10000 nM | 6.3% | 31 ×10⁻⁶ cm/s | 21 µM (≈ 6.27 µg/mL) | 
8 | O=C(Nc1cc(Cl)cc(Cl)c1)[C@H]1CCCC[C@H]1C(=O)O | 750 nM | 120% |  |  | 
9 | c1cnc(Nc2nc3c(s2)CCCc2n[nH]cc2-3)cn1 |  | 18% |  |  | 
10 | COc1ccnc(Nc2nc3c(s2)CCCc2n[nH]cc2-3)n1 |  | 230% |  |  | 
11 | c1cnc(Nc2nc3c(s2)CCCc2[nH]ncc2-3)cn1 | > 10000 nM |  | 3.8 ×10⁻⁶ cm/s | 78 µM (≈ 22.2 µg/mL) | 
12 | c1cncc(Nc2nc3c(s2)CCc2n[nH]cc2-3)c1 |  | 11% |  |  | 
13 | c1ccc(Nc2nc3c(s2)CCc2n[nH]cc2-3)nc1 |  | 150% |  |  | 
14 | c1cnc(Nc2nc3c(s2)CCc2[nH]ncc2-3)nc1 | 65 nM |  | 3.4 ×10⁻⁶ cm/s | 20 µM (≈ 5.41 µg/mL) | CL [5]: 4.4 L/min; fraction unbound [6]: 0.036; fraction unbound [7]: 0.105; CL [8]: 42 mL/min
15 | N#Cc1cccc(Nc2nc3c(s2)CCCc2[nH]ncc2-3)n1 | 4900 nM |  | < 0.1 ×10⁻⁶ cm/s | < 0.1 µM | 
16 | COc1ccnc(Nc2nc3c(s2)CCCc2[nH]ncc2-3)n1 | 100 nM |  | 0.3 ×10⁻⁶ cm/s | 0.6 µM (≈ 0.189 µg/mL) | 
17 | c1cncc(Nc2nc3c(s2)CCc2[nH]ncc2-3)c1 | > 10000 nM |  | 18.7 ×10⁻⁶ cm/s | 17 µM (≈ 4.58 µg/mL) | 
18 | Cc1nc2ccccc2nc1N/N=C/c1ccc(O)cc1 |  | 144% |  |  | 
19 | c1cc(Nc2nc3c(s2)CCCc2n[nH]cc2-3)n[nH]1 |  | 140% |  |  | 
20 | Cc1cc(C)nc(Nc2nc3c(s2)CCc2[nH]ncc2-3)c1 | > 10000 nM |  | 1 ×10⁻⁶ cm/s | 0.1 µM (≈ 0.0297 µg/mL) | 
21 | CN(C)c1cccc(Nc2nc3c(s2)CCCc2[nH]ncc2-3)n1 | 340 nM |  | < 0.1 ×10⁻⁶ cm/s | < 0.1 µM | 
22 | c1cc(Nc2nc3c(s2)CCc2[nH]ncc2-3)ccn1 | > 10000 nM |  | 2.5 ×10⁻⁶ cm/s | 180 µM (≈ 48.5 µg/mL) | 
23 | Cc1ccnc(Nc2nc3c(s2)CCCc2n[nH]cc2-3)n1 |  | 210% |  |  | 
24 | Clc1cccc(Nc2nc3c(s2)CCCc2n[nH]cc2-3)n1 |  | 220% |  |  | 

Row | Compound | EC50 [1] | Emax [2] | Papp [3] | solubility kinetic [4] | further results
25 | c1ccc(Nc2nc3c(s2)CCCc2n[nH]cc2-3)nc1 |  | 120% |  |  | 
26 | Cc1ccc(N2C(=O)c3ccccc3NC2C(C)c2ccccc2)cc1 (stereo not given) |  | 129% |  |  | 
27 | c1cc(Nc2nc3c(s2)CCCc2n[nH]cc2-3)ncn1 | 1300 nM | 150% | 41 ×10⁻⁶ cm/s | 1.8 µM (≈ 0.512 µg/mL) | 
28 | Cc1ccc(Nc2nc3c(s2)CCCc2n[nH]cc2-3)nc1 |  | 28% |  |  | 
29 | c1cncc(Nc2nc3c(s2)CCCc2[nH]ncc2-3)c1 | > 10000 nM |  | 35 ×10⁻⁶ cm/s | 3.8 µM (≈ 1.08 µg/mL) | 
30 | Fc1ccc(Nc2nc3c(s2)CCCc2[nH]ncc2-3)nc1 | 750 nM |  | 0.3 ×10⁻⁶ cm/s | < 0.1 µM | 
31 | c1cncc(Nc2nc3c(s2)CCCc2n[nH]cc2-3)c1 |  | 26% |  |  | 
32 | Cc1cc(C)cc(-n2ncc3c(N4CCCC(C)C4)ncnc32)c1 (stereo not given) | 4600 nM | 100% |  |  | 
33 | COc1cccc(Nc2nc3c(s2)CCCc2[nH]ncc2-3)n1 | 650 nM |  | 0.1 ×10⁻⁶ cm/s | 0.1 µM (≈ 0.0313 µg/mL) | 
34 | CN(C)c1cccc(Nc2nc3c(s2)CCCc2n[nH]cc2-3)n1 |  | 150% |  |  | 
35 | Cc1cccc(Nc2nc3c(s2)CCc2[nH]ncc2-3)n1 | 910 nM |  | 2 ×10⁻⁶ cm/s | 2.9 µM (≈ 0.822 µg/mL) | CL [5]: 48 L/min; CL [8]: 400 mL/min
36 | Fc1cccc(Nc2nc3c(s2)CCCc2n[nH]cc2-3)n1 |  | 170% |  |  | 
37 | Cc1ccc(Nc2nc3c(s2)CCCc2[nH]ncc2-3)nc1 | > 10000 nM |  | 2.7 ×10⁻⁶ cm/s | < 0.1 µM | 
38 | O=C(Nc1ccccc1)[C@]12C[C@H]1/C(=N\O)c1ccccc1O2 |  | 120% |  |  | 
39 | Clc1cccc(Nc2nc3c(s2)CCCc2[nH]ncc2-3)n1 | 1100 nM |  | 15.4 ×10⁻⁶ cm/s | 38 µM (≈ 12.1 µg/mL) | 
40 | Cc1cccnc1Nc1nc2c(s1)CCCc1n[nH]cc1-2 |  | 84% |  |  | 
41 | Cc1cc(Nc2nc3c(s2)CCCc2n[nH]cc2-3)n[nH]1 |  | 39% |  |  | 
42 | Cc1cccc(Nc2nc3c(s2)CCc2n[nH]cc2-3)n1 |  | 120% |  |  | 
43 | c1cc(Nc2nc3c(s2)CCCc2[nH]ncc2-3)[nH]n1 | 3200 nM |  | 25 ×10⁻⁶ cm/s | 190 µM (≈ 51.7 µg/mL) | 
44 | Cc1cccc(Nc2nc3c(s2)CCCc2[nH]ncc2-3)n1 | 140 nM |  | 4.9 ×10⁻⁶ cm/s | 110 µM (≈ 32.7 µg/mL) | 
45 | Cc1ccc(Nc2nc3c(s2)CCc2n[nH]cc2-3)nc1 | > 10000 nM | 12% | 1.9 ×10⁻⁶ cm/s | < 0.1 µM | 
46 | c1cnc(Nc2nc3c(s2)CCCc2n[nH]cc2-3)nc1 |  | 160% |  |  | 
47 | c1[nH]nc2c1-c1nc(NC3CCCCC3)sc1CCC2 | 1300 nM | 150% | 2.8 ×10⁻⁶ cm/s | < 0.1 µM | 
48 | COC(=O)c1cccc(Nc2nc3c(s2)CCCc2n[nH]cc2-3)n1 | > 10000 nM | 5% | 0.1 ×10⁻⁶ cm/s | 1.9 µM (≈ 0.649 µg/mL) | 

Row | Compound | EC50 [1] | Emax [2] | Papp [3] | solubility kinetic [4] | further results
49 | c1cc(Nc2nc3c(s2)CCCc2[nH]ncc2-3)nc(N2CCCC2)c1 | > 10000 nM |  | 0.1 ×10⁻⁶ cm/s | < 0.1 µM | 
50 | Cn1ccc(Nc2nc3c(s2)CCCc2[nH]ncc2-3)n1 | 3000 nM |  | 19 ×10⁻⁶ cm/s | 160 µM (≈ 45.8 µg/mL) | 
51 | CCNc1cccc(Nc2nc3c(s2)CCCc2n[nH]cc2-3)n1 | 600 nM | 63% | 3.1 ×10⁻⁶ cm/s | 0.9 µM (≈ 0.294 µg/mL) | 
52 | Cc1[nH]ncc1-c1nc(Nc2ccccn2)sc1C | > 10000 nM | 19% |  |  | 
53 | Cc1n[nH]cc1-c1csc(Nc2ccccn2)n1 | 56 nM | 79% |  |  | 
54 | c1cc(Nc2nc3c(s2)CCc2n[nH]cc2-3)ccn1 |  | 10% |  |  | 
55 | Cc1ccnc(Nc2nc3c(s2)CCCc2[nH]ncc2-3)n1 | 51 nM |  | 0.5 ×10⁻⁶ cm/s | 0.6 µM (≈ 0.179 µg/mL) | 
56 | COCCOc1cccc(Nc2nc3c(s2)CCCc2n[nH]cc2-3)n1 | 390 nM | 90% | 0.1 ×10⁻⁶ cm/s | 0.1 µM (≈ 0.0357 µg/mL) | 
57 | c1cc(Nc2nc3c(s2)CCCc2n[nH]cc2-3)nc(N2CCCC2)c1 |  | 14% |  |  | 
58 | Cc1cc(C)nc(Nc2nc3c(s2)CCCc2n[nH]cc2-3)c1 |  | 4% |  |  | 
59 | c1ccc(Nc2nc3c(s2)CCc2[nH]ncc2-3)cc1 | 2200 nM |  | < 0.1 ×10⁻⁶ cm/s | < 0.1 µM | 
60 | Cc1ccnc(Nc2nc3c(s2)CCc2n[nH]cc2-3)c1 | > 10000 nM | 11% | 12.4 ×10⁻⁶ cm/s | 9 µM (≈ 2.55 µg/mL) | 
61 | c1cnc(Nc2nc3c(s2)CCc2n[nH]cc2-3)nc1 |  | 180% |  |  | 
62 | CCOc1cccc(Nc2nc3c(s2)CCCc2n[nH]cc2-3)n1 | 290 nM | 78% | < 0.1 ×10⁻⁶ cm/s | < 0.1 µM | 
63 | Fc1cccc(Nc2nc3c(s2)CCCc2[nH]ncc2-3)n1 | 105 nM |  | 0.1 ×10⁻⁶ cm/s | 0.2 µM (≈ 0.0603 µg/mL) | 
64 | Fc1ccc(Nc2nc3c(s2)CCCc2n[nH]cc2-3)nc1 |  | 170% |  |  | 
65 | Cc1cc(C)nc(Nc2nc3c(s2)CCc2n[nH]cc2-3)c1 |  | 11% |  |  | 
66 | c1ccc(Nc2nc3c(s2)CCc2n[nH]cc2-3)cc1 |  | 160% |  |  | 
67 | Cc1cc(Nc2nc3c(s2)CCCc2[nH]ncc2-3)[nH]n1 | 2400 nM |  | 15 ×10⁻⁶ cm/s | 10 µM (≈ 2.86 µg/mL) | 
68 | Cc1cccc(Nc2nc3c(s2)CCCc2n[nH]cc2-3)n1 |  | 200% |  |  | 
69 | COc1cccc(Nc2nc3c(s2)CCCc2n[nH]cc2-3)n1 |  | 100% |  |  | 
70 | Cn1ccc(Nc2nc3c(s2)CCCc2n[nH]cc2-3)n1 |  | 130% |  |  | 
